Laboratory results taken from ChEMBL document CHEMBL1150782, “Strong and selective inhibitors of hepatitis B virus replication among novel N4-hydroxy- and 5-methyl-beta-L-deoxycytidine analogues” (Antimicrob Agents Chemother, 2007).

Assays:
[1] = Inhibition of HBV DNA polymerase; set-up: species or system Hepatitis B virus
Outline: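 Endogenous polymerase assay using HBV virions purified from untreated patient serum (>10^7 GE/ml) by ultracentrifugation and a sucrose step gradient. Incubated 1 h at 37°C; [3H]dCMP incorporation counted; IC50 from inhibition curves.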

Hepatitis B virus [2] = assay: Antiviral activity against HBV in HepG2.2.15 cells assessed as decrease in extracellular viral DNA level by RT-PCR; format: functional, organism-based; conditions: HepG2 2.2.15
Outline: (§1)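 HepG2.2.15 (HBV-transfected) cells, ~10^5 per well in DMEM with 10% FBS; compound added at various concentrations with daily medium changes. Supernatants taken at day 3, 6 or 9, cleared, proteinase K digested, and HBV DNA amplified by PCR with subgenomic primers. Products run on 1% agarose, ethidium stained and imaged, calibrated against cloned HBV genome dilutions. EC50 taken from dose-response curves as 50% reduction of medium HBV DNA.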

[3] = Cytotoxicity against human HL60 cells after 3 days by MTT assay; format: cell-based; conditions: HL-60 cells
Outline: (§2)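 HL-60 cells in RPMI or HepG2 cells in DMEM, seeded at 50,000 per well. Exposed for 3 days to varying compound concentrations at 37°C under humidified 5% CO2. Growth read by MTT reduction to formazan. CC50 is the concentration inhibiting growth by 50%; mean ± SD of at least three independent experiments.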

[4] = Cytotoxicity against human CEM cells; format: cell-based; conditions: CCRF-CEM cells
[5] = Cytotoxicity against human HepG2 cells after 3 days by MTT assay; format: cell-based; outline: as §2
Hepatitis B virus [6] = assay: Antiviral activity against HBV in HepG2.2.15 cells assessed as decrease in extracellular viral DNA level at 0.3 uM by PCR; format: functional, organism-based; conditions: HepG2 2.2.15, TDE = time-dependent effect; outline: as §1
[7] = Inhibition of duck HBV DNA polymerase; set-up: species or system Duck hepatitis B virus
Hepatitis B virus [8] = assay: Antiviral activity against HBV in HepG2.2.15 cells assessed as decrease in extracellular viral DNA level at 0.1 uM by PCR; format: functional, organism-based; conditions: HepG2 2.2.15, TDE = time-dependent effect; outline: as §1
Hepatitis B virus [9] = assay: Antiviral activity against HBV in HepG2.2.15 cells assessed as decrease in extracellular viral DNA level at 0.5 uM by PCR; format: functional, organism-based; conditions: HepG2 2.2.15, TDE = time-dependent effect; outline: as §1

Row | SMILES | IC50 [1] | EC50 (Hepatitis B virus [2]) | CC50 at 72 h [3] | CC50 at 72 h [5] | other results
1 | Nc1ccn([C@@H]2CS[C@H](COP(=O)(O)OP(=O)(O)OP(=O)(O)O)O2)c(=O)n1 [LAMIVUDINE TRIPHOSPHATE] | 0.3 µM | – | – | – | –
2 | Nc1ccn([C@@H]2CC[C@H](CO)O2)c(=O)n1 | – | 0.2 µM | 94 µM | 85 µM | CC50 [4]: 70 µM
3 | Cc1cn([C@H]2C[C@H](O)[C@@H](CO)O2)c(=O)[nH]c1=O [DOXRIBTIMINE] | – | 0.3 µM | 1760 µM | 2100 µM | –
4 | Cc1cn([C@@H]2CC[C@H](COP(=O)(O)OP(=O)(O)OP(=O)(O)O)O2)c(=O)nc1N | 6.5 µM | – | – | – | –
5 | Cc1cn([C@@H]2C[C@@H](N=[N+]=[N-])[C@H](CO)O2)c(=O)nc1N | – | 13 µM | 1900 µM | 1750 µM | –
6 | [N-]=[N+]=N[C@@H]1C[C@@H](n2ccc(NO)nc2=O)O[C@H]1CO | – | 50 µM | 2000 µM | 1160 µM | –
7 | Cc1cn([C@@H]2C[C@@H](F)[C@H](COP(=O)(O)OP(=O)(O)OP(=O)(O)O)O2)c(=O)nc1N | 1.9 µM | – | – | – | –
8 | O=c1nc(NO)ccn1[C@@H]1C[C@@H](O)[C@H](COP(=O)(O)OP(=O)(O)OP(=O)(O)O)O1 | 6 µM | – | – | – | –
9 | Cc1cn([C@@H]2C[C@@H](O)[C@H](COP(=O)(O)OP(=O)(O)OP(=O)(O)O)O2)c(=O)nc1NO | 4 µM | – | – | – | –
10 | O=c1nc(NO)ccn1[C@@H]1C=C[C@H](COP(=O)(O)OP(=O)(O)OP(=O)(O)O)O1 | 0.21 µM | – | – | – | –
11 | Nc1ccn([C@@H]2CS[C@H](CO)O2)c(=O)n1 [LAMIVUDINE] | – | 0.1 µM | 1400 µM | 1200 µM | Activity (Hepatitis B virus [6]): tde
12 | Nc1ccn([C@@H]2C=C[C@H](CO)O2)c(=O)n1 | – | – | – | – | CC50 [4]: 20 µM
13 | Cc1cn([C@@H]2C=C[C@H](COP(=O)(O)OP(=O)(O)OP(=O)(O)O)O2)c(=O)nc1N | 6.2 µM | – | – | – | –
14 | Cc1cn([C@@H]2C[C@@H](N=[N+]=[N-])[C@H](COP(=O)(O)OP(=O)(O)OP(=O)(O)O)O2)c(=O)nc1N | 0.85 µM | – | – | – | –
15 | Cc1cn([C@@H]2C[C@@H](O)[C@H](COP(=O)(O)OP(=O)(O)OP(=O)(O)O)O2)c(=O)[nH]c1=O [TELBIVUDINE 5'TRIPHOSPHATE] | 0.46 µM | – | – | – | IC50 [7]: 1 µM
16 | Cc1cn([C@@H]2C[C@@H](O)[C@H](COP(=O)(O)OP(=O)(O)OP(=O)(O)O)O2)c(=O)nc1N | 0.9 µM | – | – | – | –
17 | O=c1nc(NO)ccn1[C@@H]1CC[C@H](COP(=O)(O)OP(=O)(O)OP(=O)(O)O)O1 | 0.99 µM | – | – | – | –
18 | Cc1cn([C@@H]2C=C[C@H](CO)O2)c(=O)nc1N | – | > 50 µM | 600 µM | 1400 µM | –

Now from value to compound, other results behind:

Row | IC50 [1] | EC50 (Hepatitis B virus [2]) | SMILES | CC50 at 72 h [3] | CC50 at 72 h [5] | other results
19 | – | 4.5 µM | O=c1nc(NO)c(F)cn1[C@@H]1C[C@@H](O)[C@H](CO)O1 | 1370 µM | 920 µM | –
20 | – | 2.38 µM | O=c1nc(NO)ccn1[C@@H]1C[C@@H](O)[C@H](CO)O1 | 460 µM | 545 µM | –
21 | – | 0.1 µM | Nc1nc(=O)n([C@@H]2CS[C@H](CO)O2)cc1F [EMTRICITABINE] | 845 µM | 765 µM | –
22 | – | 5.04 µM | Cc1cn([C@@H]2C[C@@H](O)[C@H](CO)O2)c(=O)nc1NO | 600 µM | 490 µM | –
23 | – | > 50 µM | Cc1cn([C@@H]2CC[C@H](CO)O2)c(=O)nc1N | 950 µM | 1550 µM | –
24 | – | 0.55 µM | O=c1nc(NO)ccn1[C@@H]1CC[C@H](CO)O1 | 1600 µM | 2250 µM | –
25 | – | > 50 µM | Cc1cn([C@@H]2C[C@@H](F)[C@H](CO)O2)c(=O)nc1N | 1650 µM | 1800 µM | –
26 | – | 25 µM | O=c1nc(NO)ccn1[C@@H]1CC(F)[C@H](CO)O1 (stereo partly specified) | 4400 µM | 820 µM | –
27 | – | 5 µM | O=c1nc(NO)c(F)cn1[C@@H]1CS[C@H](CO)O1 | 770 µM | 855 µM | –
28 | – | 0.03 µM | O=c1nc(NO)ccn1[C@@H]1C=C[C@H](CO)O1 | 3500 µM | 2500 µM | Activity (Hepatitis B virus [8]): tde
29 | – | 0.51 µM | O=c1nc(NO)ccn1[C@@H]1CS[C@H](CO)O1 | 1450 µM | 1320 µM | Activity (Hepatitis B virus [9]): tde
30 | – | 0.9 µM | Cc1cn([C@@H]2C[C@@H](O)[C@H](CO)O2)c(=O)nc1N | > 2000 µM | > 2000 µM | –
